Data on seven molecules can be found in ChEMBL document CHEMBL1127349, “6,7,8,9-Tetrahydro-N,N-di-n-propyl-3H-benzindol-8-amines. Derivatives as potent and orally active serotonin 5-HT1A receptor agonists” (J Med Chem, 1994).

Test [1] has as its system Rattus norvegicus. In words: The concentration yielding a half maximal decrease of the DOPA was determined in rat limbic system; inactive at 45 umol/kg. The class given is functional, organism-based.
Test [2] has as its system Rattus norvegicus. As to the kind of experiment: The concentration yielding a half maximal decrease of the DOPA was determined in rat brain hemispheres; inactive at 45 umol/kg. The class given is functional, organism-based. Summed up:
(§1)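 Reserpine-pretreated (5 mg/kg sc, 18 h) male Sprague-Dawley rats, 200–300 g; compounds in saline given sc. DOPA and 5-HTP in limbic system, striatum and hemispheres measured by HPLC with electrochemical detection. Dose–response curves of 4–6 doses (n = 4) per area, fitted to variable-slope sigmoid on log data to give ED50.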

The subject of test [3] is Rattus norvegicus. As to the kind of experiment: The concentration yielding a half maximal decrease of the DOPA was determined in rat brain striatum; inactive at 45 umol/kg. The class given is functional, organism-based.
The test system of test [4] is Rattus norvegicus. In words: Motor activity was measured by motility testing on injecting the compound subcutaneously into rats at the dose of 0.02 umol/kg (1a) and 3.5 umol/kg (1b).
The target in the next test is D(2) dopamine receptor (Rattus norvegicus, UniProt P61169). As to the kind of experiment: Displacement of the radioligand [3H]spiperone from D2 receptor. Summed up:
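Rat striatal membranes in 50 mM potassium phosphate buffer, incubated with 0.5 nM [3H]spiperone (3 mg tissue) 10 min at 37 °C. Nonspecific binding defined with 10 μM 6,7-ADTN. IC50 converted to Ki by Cheng–Prusoff; 3–7 experiments, each concentration in triplicate.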

Test [5] deals with Rattus norvegicus. As to the kind of experiment: Motor activity was measured by motility testing on injecting the compound subcutaneously into rats at the dose of 12.5 umol/kg. The class given is functional. In outline:
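Rats given reserpine 5 mg/kg sc 18 h beforehand, then test compound sc in neck (n = 4). Placed singly in photocell motility meters straight after dosing; counts recorded for 30 min, gross behaviour observed throughout. Value as counts/30 min with SEM.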

In test [6] the test system is Rattus norvegicus. In words: The concentration yielding a half maximal decrease of the DOPA was determined in rat limbic system; inactive at 50 umol/kg. The class given is functional, organism-based.
For test [7], the system named is Rattus norvegicus. As to the kind of experiment: The concentration yielding a half maximal decrease of the 5-HTP was determined in rat limbic system; inactive at 50 umol/kg. The class given is functional, organism-based. Summed up: as §1
Test [8] has as its system Rattus norvegicus. In words: The concentration yielding a half maximal decrease of the 5-HTP was determined in rat brain hemispheres; inactive at 50 umol/kg. The class given is functional, organism-based. Summed up:
as §1

Test [9] has as its system Rattus norvegicus. In words: The concentration yielding a half maximal decrease of the 5-HTP was determined in rat brain striatum; inactive at 50 umol/kg. The class given is functional, organism-based. In outline:
as §1

Test [10] relates to Rattus norvegicus. In words: The concentration yielding a half maximal decrease of the DOPA was determined in rat brain striatum; inactive at 50 umol/kg. The class given is functional, organism-based.
Test [11] has as its system Rattus norvegicus. In words: The concentration yielding a half maximal decrease of the DOPA was determined in rat brain hemispheres; inactive at 50 umol/kg. The class given is functional, organism-based. In outline:
as §1

Test [12] addresses T1, 5-hydroxytryptamine receptor 1A (Rattus norvegicus, UniProt P19327).
T1 sequence (P19327 whole entry): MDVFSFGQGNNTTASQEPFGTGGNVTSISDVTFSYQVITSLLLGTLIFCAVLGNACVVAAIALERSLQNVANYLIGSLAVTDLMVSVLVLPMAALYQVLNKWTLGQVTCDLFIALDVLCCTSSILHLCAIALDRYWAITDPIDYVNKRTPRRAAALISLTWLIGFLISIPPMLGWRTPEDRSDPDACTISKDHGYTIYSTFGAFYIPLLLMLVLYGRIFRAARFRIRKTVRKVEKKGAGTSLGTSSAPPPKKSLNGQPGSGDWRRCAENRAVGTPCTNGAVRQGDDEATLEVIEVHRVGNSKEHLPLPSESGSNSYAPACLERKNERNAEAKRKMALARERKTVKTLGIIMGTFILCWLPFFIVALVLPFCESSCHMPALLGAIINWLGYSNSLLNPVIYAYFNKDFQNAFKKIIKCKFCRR
In words: Displacement of the radioligand [3H]8-OH-DPAT from 5-hydroxytryptamine 1A receptor. Summed up:
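Rat whole brain minus brain stem and cerebellum, washed membranes in 50 mM Tris pH 8.0 with 120 mM NaCl, 4 mM CaCl2, 4 mM MgCl2, 10 μM pargyline. Nonspecific with 10 μM 5-HT. IC50 by semilog linear regression, Ki via Cheng–Prusoff; 3–7 experiments, triplicates.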

Test [13] deals with Rattus norvegicus. In words: The concentration yielding a half maximal decrease of the DOPA was determined in rat brain hemispheres; inactive at 12.5 umol/kg. The class given is functional, organism-based. Summed up:
as §1

Test [14] is filed under the species Rattus norvegicus. As to the kind of experiment: The concentration yielding a half maximal decrease of the DOPA was determined in rat brain striatum. The class given is functional. In outline: as §1
For test [15], the species on record is Rattus norvegicus. As to the kind of experiment: The concentration yielding a half maximal decrease of the 5-HTP was determined in rat brain hemispheres. The class given is functional. In outline: as §1
The species entered for test [16] is Rattus norvegicus. In words: The concentration yielding a half maximal decrease of the 5-HTP was determined in rat limbic system. The class given is functional. In outline:
as §1

The species entered for test [17] is Rattus norvegicus. As to the kind of experiment: The concentration yielding a half maximal decrease of the DOPA was determined in rat limbic system. The class given is functional.
Test [18] is filed under the species Rattus norvegicus. In words: Log concentration to inhibit 5-HTP accumulation was determined in rat brain hemispheres. The class given is functional. Summed up:
as §1

The species named for test [19] is Rattus norvegicus. In words: Log concentration to inhibit 5-HTP accumulation was determined in rat limbic system. The class given is functional. In outline: as §1
The species named for test [20] is Rattus norvegicus. As to the kind of experiment: Log concentration to inhibit DOPA accumulation was determined in rat brain striatum. The class given is functional. Summed up:
as §1

The species named for test [21] is Rattus norvegicus. In words: Log concentration to inhibit DOPA accumulation was determined in rat limbic system. The class given is functional. Summed up:
as §1

The species named for test [22] is Rattus norvegicus. As to the kind of experiment: Log concentration to inhibit 5-HTP accumulation was determined in rat brain striatum. The class given is functional. In outline:
as §1

In test [23] the test system is Rattus norvegicus. In words: The concentration yielding a half maximal decrease of the DOPA was determined in rat limbic system; Partial response 50 umol/kg. The class given is functional, organism-based.
Test [24] has as its system Rattus norvegicus. In words: The concentration yielding a half maximal decrease of the DOPA was determined in rat brain striatum; Partial response 50 umol/kg. The class given is functional, organism-based.
For test [25], the species on record is Rattus norvegicus. In words: The concentration yielding a half maximal decrease of the 5-HTP was determined in rat brain striatum. The class given is functional.
Test [26] has as its system Rattus norvegicus. As to the kind of experiment: The concentration yielding a half maximal decrease of the DOPA was determined in rat brain hemispheres; Inactive at 50 umol/kg. The class given is functional, organism-based. Summed up:
as §1

The species named for test [27] is Rattus norvegicus. In words: The concentration yielding a half maximal decrease of the 5-HTP was determined in rat brain hemispheres. The class given is functional.
For test [28], the species on record is Rattus norvegicus. In words: The concentration yielding a half maximal decrease of the 5-HTP was determined in rat limbic system. The class given is functional.
For test [29], the species on record is Rattus norvegicus. In words: The concentration yielding a half maximal decrease of the DOPA was determined in rat limbic system. The class given is functional.
Test [30] is filed under the species Rattus norvegicus. In words: The concentration yielding a half maximal decrease of the DOPA was determined in rat brain striatum. The class given is functional.

Calls of active or inactive are those of the source. The calls are words filed in the database; no cut-off is given here.

Chain of D(2) dopamine receptor (P61169 whole entry): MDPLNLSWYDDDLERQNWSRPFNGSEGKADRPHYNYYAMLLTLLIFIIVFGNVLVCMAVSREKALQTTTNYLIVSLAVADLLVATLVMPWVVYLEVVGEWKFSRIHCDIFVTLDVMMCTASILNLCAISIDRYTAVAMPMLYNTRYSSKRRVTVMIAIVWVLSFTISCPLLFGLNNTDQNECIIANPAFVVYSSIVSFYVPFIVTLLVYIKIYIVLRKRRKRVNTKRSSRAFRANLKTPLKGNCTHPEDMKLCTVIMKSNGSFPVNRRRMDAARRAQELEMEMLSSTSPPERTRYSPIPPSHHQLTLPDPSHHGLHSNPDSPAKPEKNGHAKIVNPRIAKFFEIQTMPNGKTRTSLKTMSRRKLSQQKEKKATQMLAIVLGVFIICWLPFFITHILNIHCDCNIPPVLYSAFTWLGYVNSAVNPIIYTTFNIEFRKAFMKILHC

As to `CCCN(CCC)C1CCc2cccc(O)c2C1` (stereo not given) [8-OH-DPAT], the ED50 result in the test on Rattus norvegicus [1], in the test on Rattus norvegicus [2] and in the test with Rattus norvegicus [3] was “inactive” throughout. Moreover, the Counts/30 min in the test on Rattus norvegicus [4] worked out at 66.
Take `CCCN(CCC)C1CCc2ccc3c(CC(F)(F)F)c[nH]c3c2C1` (stereo not given): the Ki at D(2) dopamine receptor was found to be 2330 nM. This molecule had an Activity with Rattus norvegicus [5] of 74 Counts 30min-1. Besides, the ED50 entry in the test with Rattus norvegicus [6], with Rattus norvegicus [7], with Rattus norvegicus [8], in the test on Rattus norvegicus [9], in the test on Rattus norvegicus [10] and in the test with Rattus norvegicus [11] was “inactive” each time.
On to `CCCN(CCC)C1CCc2ccc3c(C=O)c[nH]c3c2C1` (stereo not given), for which the values for the Ki (in test [12]; at D(2) dopamine receptor) were 6720 nM and > 16000 nM, respectively. For the same molecule, the ED50 result in the test on Rattus norvegicus [6], in the test on Rattus norvegicus [7], with Rattus norvegicus [8], with Rattus norvegicus [9], in the test on Rattus norvegicus [10] and in the test on Rattus norvegicus [11] was “inactive” in each case. In the test with Rattus norvegicus [4], the Counts/30 min was found to be 7.
For the molecule `CCCN(CCC)C1CCc2ccc3[nH]cc(C=O)c3c2C1` (stereo not given), the ED50 result in the test on Rattus norvegicus [13] was “inactive”. The ED50 stood at 3.3 µmol/kg in the test filed under Rattus norvegicus [14], 0.13 µmol/kg in the test filed under Rattus norvegicus [15], 0.11 µmol/kg in the test listed under Rattus norvegicus [16] and 0.3 µmol/kg in the test filed under Rattus norvegicus [17]. Also, the pED50 in the test filed under Rattus norvegicus [18] worked out at 6.88; in the test filed under Rattus norvegicus [19] it was 6.95; in the test filed under Rattus norvegicus [20] it was 5.48; in the test filed under Rattus norvegicus [21], 6.52; in the test listed under Rattus norvegicus [22], 7.18. Besides, the Counts/30 min with Rattus norvegicus [4] worked out at 231.
As to `CCCN(CCC)C1CCc2ccc3c(c2C1)NCC3` (stereo not given), the results for the Ki (in [12]; on D(2) dopamine receptor) were 410 nM and 650 nM, respectively. Further, the ED50 result with Rattus norvegicus [23] and with Rattus norvegicus [24] was “Weak activity” throughout. Moreover, the ED50 result in the test on Rattus norvegicus [7], with Rattus norvegicus [8], in the test with Rattus norvegicus [9] and in the test with Rattus norvegicus [11] was “inactive” throughout.
Consider `CCCN(CCC)[C@H]1CCc2ccc3[nH]cc(C#N)c3c2C1`, for which the Ki in test [12] turned out to be 2.9 nM; on D(2) dopamine receptor, 8020 nM. In the test with Rattus norvegicus [5], this molecule showed an Activity of 300 Counts 30min-1. Further, the ED50 in the test listed under Rattus norvegicus [25] was 0.089 µmol/kg; in the test listed under Rattus norvegicus [27], 0.15 µmol/kg; in the test filed under Rattus norvegicus [28], 0.12 µmol/kg; in the test listed under Rattus norvegicus [29], 42 µmol/kg; in the test listed under Rattus norvegicus [30], 52 µmol/kg. For the same molecule, the ED50 entry with Rattus norvegicus [26] is “inactive”. The pED50 came out at 6.81 in the test filed under Rattus norvegicus [18]; 7.93 in the test filed under Rattus norvegicus [19]; 4.29 in the test listed under Rattus norvegicus [20]; 4.37 in the test listed under Rattus norvegicus [21]; 7.05 in the test listed under Rattus norvegicus [22].
Turning to `CCCN(CCC)[C@H]1CCc2ccc3[nH]ccc3c2C1`, the Activity in the test with Rattus norvegicus [5] was determined as 29 Counts 30min-1.

The term ED50 denotes the dose that gives a 50% effect, or the effect in half of the subjects. By Ki is commonly meant a measure of affinity in units of concentration, obtained from inhibition or displacement.
